# Test results as given in ChEMBL document CHEMBL4673198, “Identification of 3-hydroxy-1,2-dimethylpyridine-4(1H)-thione as a metal-binding motif for the inhibition of botulinum neurotoxin A” (RSC Med Chem, 2021).
# Activity calls are given as the source filed them. The calls are words filed in the database; no cut-off is given here.
# What was measured:
# Clostridium botulinum [1] = experiment: Zinc chelating activity mediated inhibition of Clostridium botulinum BoNT/A1 LC (1 to 425 residues) activity using SNAPtide as substrate at 50 uM incubated with enzyme for 30 mins followed by substrate addition and measured for 20 mins by FRET assay relative to control; conditions: time 50.0 min
# Outline: (§1)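 Enzyme was truncated BoNT/A1 LC (1–425) at 10 nM final, incubated with compound for 30 min at 25 °C in 40 mM HEPES pH 7.4 with 0.01% Triton X-100. SNAPtide substrate followed at 3.8 µM final. Fluorescence rate (ex 490/em 523 nm) read immediately for 20 min. Technical and experimental triplicate.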
# Clostridium botulinum [2] = experiment: Zinc chelating activity mediated inhibition of Clostridium botulinum BoNT/A1 LC (1 to 425 residues) activity using SNAPtide as substrate at 1 mM incubated with enzyme for 30 mins followed by substrate addition and measured for 20 mins by FRET assay relative to control; conditions: time 50.0 min; outline: as §1
# [3] = Zinc chelating activity mediated inhibition of Clostridium botulinum BoNT/A1 LC (1 to 425 residues) activity using SNAPtide as substrate incubated with enzyme for 30 mins followed by substrate addition and measured for 20 mins by FRET assay relative to control; outline: as §1
# [4] = Zinc chelating activity mediated inhibition of Clostridium botulinum Hall A hyper BoNT/A1activity assessed as inhibition of BoNT/A1-induced neurotoxicity in hIPSC derived GABA neurons by measuring protection against SNAP-25 cleavage incubated for 30 mins post BoNT/A1 addition and measured at 7 hrs post-toxin addition by Western blot analysis
# [5] = Selectivity index, ratio of IC50 for zinc chelation-mediated inhibition of Clostridium botulinum BoNT/A1 LC (1 to 425 residues) to IC50 for MMP8 (unknown origin); assay type: toxicity
# [6] = Selectivity index, ratio of IC50 for zinc chelation-mediated inhibition of Clostridium botulinum BoNT/A1 LC (1 to 425 residues) to IC50 for MMP3 (unknown origin); assay type: toxicity
# [7] = Selectivity index, ratio of IC50 for zinc chelation-mediated inhibition of Clostridium botulinum BoNT/A1 LC (1 to 425 residues) to IC50 for MMP7 (unknown origin); assay type: toxicity
# [8] = Selectivity index, ratio of IC50 for zinc chelation-mediated inhibition of Clostridium botulinum BoNT/A1 LC (1 to 425 residues) to IC50 for MMP19 (unknown origin); assay type: toxicity
# Clostridium botulinum [9] = experiment: Selectivity index, ratio of IC50 for zinc chelation-mediated inhibition of Clostridium botulinum Hall A hyper BoNT/A1 activity assessed as protection against SNAP-25 cleavage in hIPSC-derived GABA neurons to IC50 for zinc chelation-mediated inhibition of Clostridium botulinum BoNT/A1 LC (1 to 425 residues)
# [10] = Selectivity index, ratio of IC50 for zinc chelation-mediated inhibition of Clostridium botulinum BoNT/A1 LC (1 to 425 residues) to IC50 for MMP13 (unknown origin); assay type: toxicity
# Clostridium botulinum [11] = experiment: Competitive active site zinc chelating activity mediated inhibition of Clostridium botulinum BoNT/A1 LC (1 to 425 residues) activity at 0.1 to 10 uM using SNAPtide as substrate incubated with enzyme for 30 mins in presence of DCHA followed by substrate addition and measured for 20 mins by FRET assay; conditions: dose 0.1-10 µM, time 50.0 min
# Outline: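 BoNT/A1 LC (1–425), 10 nM final, preincubated with compound for 30 min at room temperature in 40 mM HEPES pH 7.4 with 0.01% Triton X-100. SNAPtide added to 3.8 µM final. Fluorescence rate (ex 490/em 523 nm) read for 20 min. Technical and experimental triplicate.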
# [12] = Selectivity index, ratio of IC50 for zinc chelation-mediated inhibition of Clostridium botulinum BoNT/A1 LC (1 to 425 residues) to IC50 for MMP1 (unknown origin); assay type: toxicity
# [13] = Selectivity index, ratio of IC50 for zinc chelation-mediated inhibition of Clostridium botulinum BoNT/A1 LC (1 to 425 residues) to IC50 for MMP2 (unknown origin); assay type: toxicity
SMILES,inhibition (Clostridium botulinum [1]),IC50 [3],other results
COc1ccc(-n2ccc(=S)c(O)c2C)cc1OC,12%,–,–
Cc1c(O)c(=S)ccn1Cc1ccccc1,55%,–,–
COc1ccccc1Cn1ccc(=S)c(O)c1C,71%,–,–
CCn1ccc(=S)c(O)c1C,–,–,inhibition (Clostridium botulinum [2]): > 95%
Cc1c(O)c(=S)ccn1Cc1ccc(-c2ccc3c(c2)OCO3)cc1,–,1400 nM,IC50 [4]: 51 µM
Cc1ccc(CCn2ccc(=S)c(O)c2C)cc1C,–,2800 nM,–
Cc1c(O)c(=S)ccn1CC12CC3CC(CC(C3)C1)C2,–,4900 nM,–
Cc1c(O)c(=S)ccn1Cc1ccc(F)cc1,64%,–,–
CCOc1ccc(-n2ccc(=S)c(O)c2C)cc1,80%,–,–
Cc1c(O)c(=S)ccn1-c1cc(C(F)(F)F)cc(C(F)(F)F)c1,0%,–,–
Cc1c(O)c(=S)ccn1CCC12CC3CC(CC(C3)C1)C2,–,> 50000 nM,–
Cc1c(O)c(=S)ccn1Cc1ccc(Br)cc1,–,2200 nM,–
Cc1ccc(CCn2ccc(=S)c(O)c2C)c(C)c1,–,1700 nM,–
Cc1c(O)c(=S)ccn1CCc1ccc(-c2ccccc2)cc1,–,1800 nM,Ratio IC50 [5]: 2; Ratio IC50 [6]: 2; Ratio IC50 [7]: 2; Ratio IC50 [8]: 2; Ratio IC50 (Clostridium botulinum [9]): 7; Ratio IC50 [10]: 2; Activity (Clostridium botulinum [11]): Active; Ratio IC50 [12]: 2; Ratio IC50 [13]: 2; IC50 [4]: 13 µM
CCc1c(O)c(=S)ccn1CC,–,–,inhibition (Clostridium botulinum [2]): > 95%
Cc1c(O)c(=S)ccn1-c1ccc(Nc2ccccc2)cc1,14%,–,–
COc1cccc(CCn2ccc(=S)c(O)c2C)c1,62%,–,–
COc1ccc(CCn2ccc(=S)c(O)c2C)cc1,57%,–,–
Cc1c(O)c(=S)ccn1Cc1ccc(-c2ccc3ccccc3c2)cc1,60%,–,–
Cc1c(O)c(=S)ccn1-c1ccc(F)cc1,37%,–,–
Cc1c(O)c(=S)ccn1-c1ccc(N)cc1,16%,–,–

SMILES,inhibition (Clostridium botulinum [1]),IC50 [3],other results
COc1cccc(Cn2ccc(=S)c(O)c2C)c1,65%,–,–
O=C(O)c1cccc(C(=O)O)n1,–,–,inhibition (Clostridium botulinum [2]): > 95%
Cc1c(O)c(=S)ccn1Cc1ccc(Cl)cc1,–,11300 nM,–
Cc1c(O)c(=S)ccn1CCc1ccc(Cl)cc1,–,1900 nM,–
Cc1c(O)c(=S)ccn1Cc1ccc(-c2ccc(Cl)cc2)cc1,–,1300 nM,IC50 [4]: 31 µM
Cc1ccc(Cn2ccc(=S)c(O)c2C)cc1,–,5000 nM,–
Cc1c(O)c(=S)ccn1Cc1ccc([N+](=O)[O-])cc1,–,3000 nM,IC50 [4]: 100 µM
Cc1c(O)c(=S)ccn1Cc1ccc(-c2ccc(F)cc2)cc1,–,1400 nM,IC50 [4]: 33 µM
COc1ccc(Cn2ccc(=S)c(O)c2C)cc1,–,31900 nM,–
O=C(O)c1ccc2cccc(O)c2n1,–,–,inhibition (Clostridium botulinum [2]): > 95%
Cc1c(O)c(=S)ccn1CCc1ccccc1,48%,–,–
Cc1c(O)c(=S)ccn1Cc1cccnc1,52%,–,–
Cc1c(O)c(=S)ccn1Cc1ccc(Cl)cc1Cl,–,> 50000 nM,–
Cc1c(O)c(=S)ccn1Cc1ccc(-c2ccc(F)c(F)c2)cc1,–,1800 nM,IC50 [4]: 39 µM
Cc1c(O)c(=S)ccn1-c1ccc(F)c(C(F)(F)F)c1,0%,–,–
Cc1c(O)c(=S)ccn1Cc1ccc(O)cc1,–,> 50000 nM,–
c1cnc2c(c1)ccc1cccnc12,–,–,inhibition (Clostridium botulinum [2]): > 95%
Cc1ccc(CCn2ccc(=S)c(O)c2C)cc1,81%,3200 nM,–
Cc1c(O)c(=S)ccn1-c1ccc(N2CCOCC2)cc1,0%,–,–
Cc1c(O)c(=S)ccn1C,–,–,inhibition (Clostridium botulinum [2]): > 95%
Cc1c(O)c(=S)ccn1CCc1ccc(Cl)cc1Cl,–,1600 nM,IC50 [4]: 200 µM
